RGS4 pot: potentiators or activators of RGS4. HEK293 M3R/inducible RGS4, carbachol calcium flux Fluo4; active compounds read low. B-score at 10 µM. 310,000 tested, 0.92% active. AID 463111;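 active means B-score of the integrated calcium signal more than 4 SD below the library mean, with starting fluorescence not abnormally high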;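 further: negative B-score means reduced calcium response which marks RGS4 activation or potentiation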
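Detection: kinetic calcium fluorescence imaging with Fluo4-AM dye, 2 µM / Material: HEK293 cells with stable M3R and inducible RGS4 / Schedule: recording 10 s baseline at 1 Hz, 100 s post-agonist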
MrgX1 antagonist: blocks BAM8-22 activation of human MrgX1 receptor. Q96LB2. MRGX1-HEK293 calcium flux, Fluo-4, BAM8-22 antagonism; active compounds read low. B-score at 10 µM. 310,000 tested, 1.3% active. AID 588676;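 active means calcium-response B-score plate-corrected more than 3 library SD below zero, starting fluorescence within 5 deviations, no agonist response on first addition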;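 further: peak minus trough fluorescence over baseline after final BAM8-22 challenge near maximal dose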
Target sequence (Q96LB2 whole entry, looked up): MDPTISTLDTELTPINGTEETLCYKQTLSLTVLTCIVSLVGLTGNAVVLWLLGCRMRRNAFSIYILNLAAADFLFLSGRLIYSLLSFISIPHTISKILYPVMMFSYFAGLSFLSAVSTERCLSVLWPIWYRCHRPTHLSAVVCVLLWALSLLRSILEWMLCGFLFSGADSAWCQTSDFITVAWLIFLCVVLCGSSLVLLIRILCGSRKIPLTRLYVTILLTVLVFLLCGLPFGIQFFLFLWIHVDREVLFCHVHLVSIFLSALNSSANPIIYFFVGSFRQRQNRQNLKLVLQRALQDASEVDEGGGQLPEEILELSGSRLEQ
MrgX1 ag: agonists of human MrgX1 receptor; Q96LB2; MrgX1-HEK293 cells, Fluo-4 calcium fluorescence, agonist mode; active compounds read high; B-score at 10 µM; 310,000 tested, 0.44% active;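 active means calcium response B-score plate-corrected fluorescence ratio at least 3 library SD, with starting fluorescence B-score inside 5 SD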
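Assay system: MrgX1-expressing HEK293 cells / Amount: fifteen thousand cells per well / Doses: test compound in the initial addition of three / Timing: cells plated overnight, dye loaded 0.5 h 37 °C, 0.5 h room temperature / Technique: kinetic calcium dye fluorescence, Fluo-4 NW / Control set: positive and negative controls per plate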
MrgX1 allo act: allosterically activates human MrgX1 receptor signaling. 310,000 tested, 0.63% active. MrgX1-HEK293, Fluo-4 calcium flux, FDSS; active compounds read high. B-score at 10 µM. Q96LB2;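 active means plate-corrected calcium response at least 3 library SD above typical, normal starting fluorescence, not activating the receptor alone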;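 further: compound read alongside a low EC10 to EC30 dose of BAM8-22 agonist; peak minus trough fluorescence over baseline measured at the second addition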
RGS4 block: human RGS4 inhibition | P49798 | HEK293 M3R/RGS4 inducible, Fluo-4 calcium flux; active compounds read high; triggered by carbachol at its EC20 | B-score at 10 µM | 310,000 tested, 0.45% active | AID 463165;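 active means B-score, a plate-corrected calcium signal, over three deviations above library mean, with baseline fluorescence within five deviations of library mean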;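 further: RGS4 expression induced by doxycycline in cells with stable M3 receptor; B-score is computed from the integrated fluorescence ratio over baseline after carbachol; higher B-score means a larger calcium signal and so more RGS4 inhibition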
Target sequence (P49798 whole entry, looked up): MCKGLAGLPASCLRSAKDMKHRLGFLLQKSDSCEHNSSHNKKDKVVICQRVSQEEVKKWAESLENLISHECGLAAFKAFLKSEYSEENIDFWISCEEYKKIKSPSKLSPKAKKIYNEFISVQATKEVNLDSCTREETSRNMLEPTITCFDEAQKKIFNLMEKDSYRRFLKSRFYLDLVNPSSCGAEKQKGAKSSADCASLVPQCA
MrgX1 ant reconf: reconfirmed antagonist of human MrgX1 receptor signaling. MrgX1-HEK293, BAM8-22 calcium flux, Fluo-4; active compounds read low. shares compounds with MrgX1 antagonist. 2,300 tested, 19% active. remaining BAM8-22 calcium response % of control (active compounds read low), % at 10 µM;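 active means remaining agonist calcium response no higher than 100% minus 3 SD of agonist-only control wells, with starting fluorescence near control levels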;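 further: agonist BAM8-22 given at a near maximal EC90 to ECmax level; peak minus minimum fluorescence divided by baseline after agonist addition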
HEK293 Ca flux: counter-screen for MrgX1 antagonists: effect in parental HEK293 cells | shares compounds with MrgX1 antagonist | Fluo-4 calcium fluorescence, FDSS | fluorescence ratio F(max-min)/F0 at 10 µM | 4,000 tested, 2% active | AID 624111;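 active means duplicate-averaged calcium fluorescence ratio at least three times the standard deviation of buffer wells, a nonspecific response in parental cells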
HEK293 Ca counter: counter-screen for MrgX1 allosteric activators: effect in parental HEK293 cells; shares compounds with MrgX1 antagonist; parental HEK293 calcium flux, Fluo-4 fluorescence ratio; active compounds read high; fluorescence ratio F(max-min)/F0 at 10 µM; 4,000 tested, 0.4% active; AID 624114;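 active means calcium fluorescence ratio, averaged over duplicates, at least 3 SD of the buffer-well ratio, meaning a nonspecific response in receptor-free cells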;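 further: untransfected parental HEK293 lacking MrgX1 used as counterscreen for MrgX1 allosteric activators; fluorescence change taken during the second addition on a kinetic imager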
HEK293 Ca cntr2: activity in parental HEK293 cells lacking MrgX1 receptor; shares compounds with MrgX1 antagonist; Fluo-4 calcium fluorescence (FDSS); active compounds read high; AID 624115; 4,000 tested, 8.7% active; fluorescence ratio F(max-min)/F0 at 10 µM;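 active means calcium fluorescence ratio at least three times the spread of buffer wells, meaning a non-specific response in parental cells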
Hits are given with their value; – = inactive; · = no result given. In the library only some 3.5% were active in any assay of this set; here they are far more common.

SMILES	RGS4 pot	MrgX1 antagonist	MrgX1 ag	MrgX1 allo act	RGS4 block	MrgX1 ant reconf	HEK293 Ca flux	HEK293 Ca counter	HEK293 Ca cntr2
CN1CCN(S(=O)(=O)c2cccc(C(=O)Nc3sc4c(c3-c3nc5ccccc5[nH]3)CCCC4)c2)CC1	–	-5.5	–	–	–	55%	–	–	–
COc1ccc(NC(=O)Cn2nnc(-c3ccccc3NC(=O)c3cccs3)n2)cc1	–	-7	–	–	–	–	–	–	–
Cc1ccc(C(=O)N2CCOCC2)cc1Cl	–	–	–	–	–	·	·	·	·
Cc1cccc(C)c1NC(=O)C1NC(=O)CC1c1ccccc1 (centres undefined)	–	-9.5	–	–	–	–	–	–	–
COC(=O)c1cc(OC)c(OC)cc1NC(=S)N1CCCCC1	–	-6.76	–	–	–	–	–	–	–
CC(=O)NC(=S)Nc1ccccc1C(=O)NC1CCCCC1	–	-8.3	–	–	–	–	–	–	–
CC(C)(Oc1ccc(Cl)cc1)C(=O)NCC(c1ccco1)N1CCCCC1 (centres undefined)	–	-4.8	–	–	–	–	–	–	–
COC(=O)CNC(=O)CNC(=O)Nc1ccccc1	–	-8.1	–	–	–	83%	–	–	–
Cc1ccc(NS(=O)(=O)c2ccc(C(=O)NCc3ccncc3)cc2)cc1	–	-4.6	–	–	–	79%	–	–	–
Cc1cc(C(=O)CN2C(=O)NC(Cc3c[nH]c4ccccc34)C2=O)c(C)n1C (centres undefined)	–	–	–	–	–	·	·	·	·
COc1cccc(C(=O)Nc2nnc(-c3ccc(F)cc3)o2)c1	–	–	–	–	–	·	·	·	·
Cc1cc(NC(=O)c2ccc(N3C(=O)C4C5C=CC(C5)C4C3=O)cc2)no1 (centres undefined)	–	–	–	–	–	·	·	·	·
COc1ccc(Cn2cc(F)c(=O)n(C)c2=O)cc1[N+](=O)[O-]	–	–	–	–	–	·	·	·	·
O=C(NCCC1=CCCCC1)c1ccc(F)cc1	–	-6.2	–	–	–	–	–	–	–
Cc1cc(C)n(-c2nnc(C)n2N)n1	–	-5.9	–	–	–	85%	–	–	–
COC(=O)c1cc(S(=O)(=O)NCc2ccccc2OC)cn1C	–	–	–	–	–	·	·	·	·
O=C(Nc1ccncc1)Nc1ccncc1	–	–	–	–	–	·	·	·	·
COCCn1c(=S)[nH]c2cc(OC)c(OC)cc2c1=O	–	-9.1	–	–	–	–	–	–	–
CCOc1ccc(N=Nc2c(C)[nH]n(-c3ccccc3)c2=O)cc1	–	–	–	–	–	·	·	·	·
CC1CCc2[nH]c3ccc(C(=O)N4CCCC(C(F)(F)F)C4)cc3c2C1 (centres undefined)	–	-4.6	–	–	–	–	–	–	–
Cc1ccccc1CNS(=O)(=O)c1ccc2c(c1)OCCO2	–	-4.7	–	–	–	–	–	–	–
Cc1ccc(NC(=O)c2ccccc2-c2ccccc2C(=O)O)cc1	–	-6.6	–	–	–	–	–	–	–
CC(C)Cc1ccc(C(C)C(=O)Nc2ccc(O)cc2)cc1 (centres undefined)	–	-8.2	–	–	–	–	–	–	66
COc1ccc(/C=C/C(=O)NC(C)C)cc1Br	–	–	–	–	–	·	·	·	·
CC(=O)Nc1ccc(NC(=O)C(C)OC(=O)CN(C)S(=O)(=O)c2ccc(Cl)cc2)cc1 (centres undefined)	–	-6.1	–	–	–	–	–	–	–
SMILES	RGS4 pot	MrgX1 antagonist	MrgX1 ag	MrgX1 allo act	RGS4 block	MrgX1 ant reconf	HEK293 Ca flux	HEK293 Ca counter	HEK293 Ca cntr2
c1ccc(-c2ccccc2-c2nc(-c3ccncc3)no2)cc1	–	-4.7	–	–	–	–	–	–	–
Oc1cc(O)cc(-c2cc3ccc(O)cc3o2)c1	–	-6	–	–	–	–	–	–	–
O=C(COc1ccccc1-c1ccccc1)N/N=C/c1ccc2ccccc2c1	–	–	–	–	–	·	·	·	·
Cc1ccsc1C(=O)N(Cc1nnc(-c2ccccc2Cl)o1)C1CC1	–	-5.8	–	–	–	–	–	–	–
COC(=O)c1cc2c(ccn2-c2ccc(F)cc2)n1Cc1ccc(C#N)cc1	–	-4.7	–	–	–	–	–	–	–
CCOC(=O)CCc1c(C)nc2cc(-c3ccc(Cl)cc3)[nH]n2c1=O	–	-6	–	–	–	–	–	–	–
Cc1ccc2c(Cl)c(C(=O)NCC3CCCO3)sc2c1 (centres undefined)	–	-4.6	–	–	–	–	–	–	–
Cc1cc(C)cc(-n2ncc3c2CCCC3NC(=O)CN2CCCCC2=O)c1 (centres undefined)	–	-8.3	–	–	–	–	–	–	–
CC(=O)N(C)c1ccc(OCC(O)Cn2c(C)nc3ccccc32)cc1 (centres undefined)	–	–	–	–	–	·	·	·	·
COc1ccc(CCNC(=O)c2cc3c(=O)n4ccccc4nc3n(C3CCCCC3)c2=N)cc1OC	–	–	–	–	–	·	·	·	·
CCOC(=O)C1=C(C)C(c2ccc(OC)cc2OC)NC(=O)N1 (centres undefined)	–	–	–	–	–	·	·	·	·
CCCCc1cc(=O)oc2cc(C)cc(OC(C)C(=O)NC(Cc3c[nH]c4ccc(O)cc34)C(=O)O)c12 (centres undefined)	–	–	–	–	–	·	·	·	·
Cc1ccsc1C(=O)N1CCc2ccccc2C1	–	–	–	–	–	·	·	·	·
O=C(CSc1nc(-c2ccc(F)cc2)cs1)N1CCOCC1	–	-9.2	–	–	–	–	–	–	–
CCCC(=O)NNC(=O)Nc1ccccc1	–	–	–	–	–	·	·	·	·
Cc1cc(NC(=S)Nc2cccnc2)ccc1Br	–	-5.2	–	–	–	86%	–	–	–
Cc1ccccc1OCC(=O)Nc1ccccc1N1CCCCC1	–	–	–	–	–	·	·	·	·
CCn1cc(C(=O)N2CCc3ccccc32)c(=O)c2cc(S(=O)(=O)N3CCOCC3)ccc21	–	–	–	–	–	·	·	·	·
CCOCCCNC(=S)N1CCN(c2nc(-c3ccc(F)cc3)cs2)CC1	–	-6.4	–	–	–	71%	–	–	–
CCOC(=O)/C(C#N)=C\c1cn(C)c2ccccc12	–	–	–	–	–	·	·	·	·
Cc1ccccc1OCC(=O)Nc1nnc(COc2ccccc2)s1	–	-8.2	–	–	–	–	–	–	–
CCOc1ccc(NC(=O)CC2C(=O)N(c3cccc(OC)c3)C(=O)N2C(C)C)cc1 (centres undefined)	–	–	–	–	–	·	·	·	·

Source: PubChem BioAssay
